Consider 9 compounds from ChEMBL document CHEMBL1157655, “Design and synthesis of novel series of pyrrole based chemotypes and their evaluation as selective aldose reductase inhibitors. A case of bioisosterism between a carboxylic acid moiety and that of a tetrazole” (Bioorg Med Chem, 2010).

Experiment [1] concerns the target T1, Aldo-keto reductase family 1 member A1 (Rattus norvegicus) (UniProt P51635).
T1 sequence (whole entry): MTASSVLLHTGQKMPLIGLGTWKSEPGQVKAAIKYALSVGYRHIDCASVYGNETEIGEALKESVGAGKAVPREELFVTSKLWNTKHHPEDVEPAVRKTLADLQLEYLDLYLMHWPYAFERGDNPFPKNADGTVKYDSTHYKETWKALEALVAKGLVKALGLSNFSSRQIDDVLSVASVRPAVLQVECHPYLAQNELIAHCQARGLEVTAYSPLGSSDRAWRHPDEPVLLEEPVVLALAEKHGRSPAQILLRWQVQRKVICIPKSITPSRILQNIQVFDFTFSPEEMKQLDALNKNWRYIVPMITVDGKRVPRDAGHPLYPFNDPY
Put plainly: Inhibition of rat kidney aldehyde reductase at 0.1 mM after 20 mins by spectrometric analysis.

Experiment [2] deals with Aldo-keto reductase family 1 member B1 (Rattus norvegicus) (UniProt P07943). The experiment can be described thus: Inhibition of aldose reductase in Fischer-344 rat lens homogenate at 0.1 mM by spectrometric analysis.
Experiment [3] deals with Aldo-keto reductase family 1 member B1 (Rattus norvegicus, UniProt P07943). Put plainly: Inhibition of aldose reductase in Fischer-344 rat lens homogenate by spectrometric analysis.
A short description of experiment [4]: Antioxidant activity against AAPH-induced lipid peroxidation in unilamellar DOPC liposomes after 80 mins by thiocyanate reagent method. The class given is functional. An outline of the steps: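 DOPC unilamellar liposomes (final 0.8 mM, phosphate buffer 20 mM pH 7.4) incubated with test compound (10–300 µM range stated) and AAPH (final 10 mM) at 50 °C for 80 min. Aliquots extracted with ice-cold CHCl3/MeOH (2:1) containing BHT. Lipid hydroperoxide determined by thiocyanate method, absorbance at 500 nm, quantified against cumene hydroperoxide calibration curve. Triplicate.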

For experiment [5], the system named is Radical scavenging activity. The experiment can be described thus: Antioxidant activity assessed as DPPH radical scavenging activity at 0.2 mM. The experiment is classed as functional. An outline of the steps: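 Compounds in absolute ethanol added to an equal volume of ethanolic DPPH to give final 0.2–0.0125 mM compound and 0.2 mM DPPH. Continual absorbance decrease at 517 nm followed. Trolox reference. Triplicate.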

Turning to `O=C(c1ccccc1)c1ccn(CCCc2nn[nH]n2)c1`, the values for the inhibition in experiment [1] and in experiment [2] were 35% and 41%, respectively.

In the case of `O=C(O)CCCn1ccc(C(=O)c2ccccc2)c1`, the IC50 (commonly the concentration that inhibits the measured activity by half) in experiment [3] was 6.04 µM. For the same compound, the inhibition – broadly, the share of the control response that was lost under treatment – in experiment [1] was 22%.

Consider `O=C(c1ccccc1)c1ccn(Cc2nn[nH]n2)c1`, for which the results for the inhibition in experiment [1] and in experiment [2] were 23% and 40%, respectively.

In turn, `O=C(O)Cn1ccc(C(=O)c2ccccc2)c1` registered an inhibition in experiment [1] of 34%. In experiment [4], the half-inhibitory concentration (IC50) is greater than 300 µM. In experiment [5], the Activity amounted to 10%.

In the case of `O=C(c1ccccc1)c1ccn(CCc2nn[nH]n2)c1`, the inhibition in experiment [1] worked out at 41%; in experiment [2] it was 6%.

Compound `O=C(O)CCn1ccc(C(=O)c2ccccc2)c1` had a half-inhibitory concentration (IC50) in experiment [3] of 9.7 µM. The inhibition in experiment [1] is 20%.

Compound `Cc1c(C)c2c(c(C)c1O)CCC(C)(C(=O)O)O2` (stereo not drawn) [TROLOX] registered an IC50 in experiment [4] of 93.5 µM. The Activity in experiment [5] was 98%.

As for `O=C(c1ccccc1)c1ccn(-c2nn[nH]n2)c1`, the IC50 in experiment [3] was 18 µM; in experiment [4], greater than 300 µM. The same compound gave an inhibition in experiment [1] of 18%. In addition, the Activity in experiment [5] stood at 10%.

As to `O=C(c1ccccc1)c1cccn1-c1nn[nH]n1`, the values for the half-inhibitory concentration (IC50) in experiment [3] and in experiment [4] were 20 µM and greater than 300 µM, respectively. Besides, the inhibition in experiment [1] was 18%. For the same compound, the Activity in experiment [5] was 10%.
